KCNQ1 inh = human KCNQ1 channel inhibition; P51787; CHO-K1 KCNQ1, FluxOR thallium flux fluorescence; active compounds read high; B-score at 10 µM; 1.3% of 310,000 active; AID 2642;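 active = compounds whose thallium flux B-score, printed positive for inhibition, exceeds three library SD while starting fluorescence stays within three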;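 note: channel opened by potassium depolarization with thallium stimulus after 20 min compound exposure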
KCNK9 inh = human KCNK9 channel inhibition | Q9NPC2 | HEK293 KCNK9, FluxOR thallium flux fluorescence; active compounds read low | B-score at 10 µM | 1.2% of 310,000 active;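 active = ratio B-score over 3 SD below the library mean, with starting fluorescence within 5 SD of its mean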;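 note: negative B-score means less thallium flux so channel inhibition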
KCC2 mod = modulators of human KCC2 chloride dependent transport | KCC2 cells, thallium flux FluoZin-2 fluorescence | B-score of Tl+ flux slope (higher = more flux/activation; lower = inhibition) at 10 µM | 2.2% of 190,000 active | AID 1456;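 active = thallium flux slope and its plate-corrected score both differing from the plate sample mean at a set confidence after two filtering rounds, in either direction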;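 note: slope of fluorescence scaled to starting intensity during 10 to 20 s after thallium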
Target sequence (Q9H2X9 whole entry, looked up): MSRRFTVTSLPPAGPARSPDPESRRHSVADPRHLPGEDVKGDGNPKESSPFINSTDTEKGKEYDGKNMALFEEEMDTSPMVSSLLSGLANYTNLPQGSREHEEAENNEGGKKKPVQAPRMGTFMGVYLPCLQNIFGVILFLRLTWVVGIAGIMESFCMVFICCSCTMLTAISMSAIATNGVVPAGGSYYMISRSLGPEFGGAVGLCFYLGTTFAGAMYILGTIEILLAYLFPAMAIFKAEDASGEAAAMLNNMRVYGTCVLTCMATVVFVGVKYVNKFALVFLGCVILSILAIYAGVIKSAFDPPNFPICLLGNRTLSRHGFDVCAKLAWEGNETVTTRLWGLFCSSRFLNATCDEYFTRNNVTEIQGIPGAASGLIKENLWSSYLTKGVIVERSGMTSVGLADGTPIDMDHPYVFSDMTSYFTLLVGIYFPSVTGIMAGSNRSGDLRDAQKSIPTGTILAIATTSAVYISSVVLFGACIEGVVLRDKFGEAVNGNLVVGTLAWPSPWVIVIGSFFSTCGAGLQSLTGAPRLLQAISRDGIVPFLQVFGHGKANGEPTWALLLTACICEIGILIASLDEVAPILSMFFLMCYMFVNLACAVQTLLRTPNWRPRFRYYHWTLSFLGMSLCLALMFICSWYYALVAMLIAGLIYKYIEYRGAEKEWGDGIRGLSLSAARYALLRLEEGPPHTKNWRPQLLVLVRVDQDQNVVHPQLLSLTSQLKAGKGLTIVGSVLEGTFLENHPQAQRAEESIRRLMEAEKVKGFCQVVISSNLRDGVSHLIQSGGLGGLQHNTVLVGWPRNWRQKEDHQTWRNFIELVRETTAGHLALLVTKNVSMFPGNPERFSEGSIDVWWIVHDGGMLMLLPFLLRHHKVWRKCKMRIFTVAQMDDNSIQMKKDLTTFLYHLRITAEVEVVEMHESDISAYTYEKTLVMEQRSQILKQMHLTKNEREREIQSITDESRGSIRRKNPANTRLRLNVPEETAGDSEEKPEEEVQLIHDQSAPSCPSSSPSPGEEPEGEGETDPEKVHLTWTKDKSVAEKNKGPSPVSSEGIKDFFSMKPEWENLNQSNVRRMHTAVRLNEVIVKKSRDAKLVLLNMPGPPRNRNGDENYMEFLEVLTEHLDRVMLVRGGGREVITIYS
KCNK3 inh = human KCNK3 channel inhibition, primary screen; CHO-KCNK3 thallium flux, FluxOR fluorescence; active compounds read low; 0.84% of 340,000 active; O14649; B-score at 10 µM;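 active = B-score under library mean minus 4 SD, starting fluorescence ratio at most library mean plus 5 SD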;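 note: more negative B-score means stronger inhibition of thallium flux through KCNK3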
hERG protect = shields human hERG channel from block by proarrhythmic agents | 0.51% of 310,000 active | CHO-hERG, FluxOR thallium flux, dofetilide IC70 present | Q12809 | activation (rescue from dofetilide block), less the hit threshold, % at 10 µM | AID 1511;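 active = activation above the mean of controls blocked by dofetilide plus 5 SD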;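 note: thallium influx through hERG after potassium depolarization seen as dye fluorescence rise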
KCNQ1 pot = potentiates or activates the human KCNQ1 potassium channel; P51787; B-score at 10 µM; 0.35% of 310,000 active; CHO-K1 KCNQ1, thallium flux FluxOR fluorescence; active compounds read high;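 active = fluorescence ratio B-score, a plate-corrected score, at least three library SD, with initial intensity B-score within 5 SD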
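System: Stable KCNQ1 CHO-K1 line | Incubation: 90 min dye loading and 20 min compound exposure, both at room temperature | Measure: Ratio B score | Medium: Assay buffer for compound exposure, DMSO matched across wells | Compound dosing: Single-concentration screen | Probe or stimulus: K+/Tl+ depolarizing stimulus | Measured by: Kinetic FluxOR fluorescence, 10 s baseline plus 110 s post-stimulus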
KCNK3 inh conf = human KCNK3 channel inhibition, confirmation assay. shares compounds with KCNK3 inh. CHO-KCNK3 thallium flux, FluxOR fluorescence; 0% buffer, 100% carvedilol maximal block. ratio percent of control, % at 10 µM. 99% of 2,400 active;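 active = ratio percent of control, averaged over triplicates, above buffer control mean plus 5 SD, cut at about 64% in these data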;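 note: ratio is the fluorescence rise from min to max over baseline after thallium stimulus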
KCNK3 noninduced = counter-screen for KCNK3 inhibitors: effect in non-induced cells. shares compounds with KCNK3 inh. non-induced KCNK3 parental cells, FluxOR thallium flux; active compounds read low. thallium flux ratio (lower = more inhibition) at 10 µM. 40% of 2,400 active. AID 651747;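 active = thallium flux ratio, averaged over three wells, more than 5 SD below the buffer control mean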;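 note: host cells are CHO cells without KCNK3 induction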
Each line names hits and unclear results; the compound was inactive in the other large screens (follow-up assays come after a bar, where shown). Hits are enriched below; roughly 4.1% of the tested compounds scored in any of these assays.

CC(=O)Nc1ccc(NC(=O)c2cc(-c3cc(C)cc(C)c3O)n[nH]2)cc1	none (no result: KCC2 mod)
Cn1nnnc1Sc1ncnc2scc(-c3ccc([N+](=O)[O-])cc3)c12	none (no result: KCNQ1 inh, KCNK9 inh, KCC2 mod, hERG protect, KCNQ1 pot)
Cc1ccc(C)c(Nc2cc(C(=O)NCc3cccnc3)c3ccccc3n2)c1	KCNK9 inh -7.86, KCNK3 inh -8.86 | KCNK3 inh conf 86.7 | KCNK3 noninduced inactive
Cc1cc(C)cc(NC(=O)CCC(=O)Nc2nnc(C(C)C)s2)c1	none (no result: KCC2 mod)
CCC(c1nnnn1CCc1ccccc1)N(Cc1ccco1)Cc1cc2cc(C)cc(C)c2[nH]c1=O (stereo not drawn)	none
CC(=O)N1CCN(S(=O)(=O)c2cccc(C(=O)Nc3cc(C(F)(F)F)ccc3N3CCOCC3)c2)CC1	none (no result: KCC2 mod)
Cc1ccc(S(=O)(=O)N2CCN(C(=O)Cn3c(=O)cnc4ccccc43)CC2)cc1	none (no result: KCNQ1 inh, KCNK9 inh, KCC2 mod, hERG protect, KCNQ1 pot)
CCc1ccc(N2C(=O)C(Cl)=C(N3CCCCCC3)C2=O)cc1	KCNK9 inh -7.08 (no result: KCC2 mod) | KCNK3 inh conf 116.7 | KCNK3 noninduced 0.15
N#C/C(=C\c1c(N2CCN(Cc3ccccc3)CC2)nc2ccccn2c1=O)S(=O)(=O)c1ccccc1	KCNK3 inh -9 (no result: KCC2 mod) | KCNK3 inh conf 103 | KCNK3 noninduced inactive
Cc1ccc(C)c(N2CCN(C(=O)CCC(=O)N3CCOc4ccc(Cl)cc43)CC2)c1	KCNK3 inh -10 (no result: KCC2 mod) | KCNK3 inh conf 122.0 | KCNK3 noninduced 0.147
COc1ccccc1NC(=O)C(C)N(C)Cc1ccc(Cl)s1 (stereo not drawn)	KCNK9 inh -6.9 (no result: KCC2 mod) | KCNK3 inh conf 107.0 | KCNK3 noninduced 0.156
CCOC(=O)/C(C#N)=C/c1c(N2CCN(c3ccc(OC)cc3)CC2)nc2c(C)cccn2c1=O	KCNK3 inh -12 (no result: KCC2 mod) | KCNK3 inh conf 83 | KCNK3 noninduced 0.15
COc1ccc(CN(C)C(C)C(=O)Nc2cccc3ccccc23)cc1 (stereo not drawn)	KCNK3 inh -9.65 (no result: KCC2 mod) | KCNK3 inh conf 120.7 | KCNK3 noninduced 0.156
CCCCn1c(CNC(=O)CCC)nc2ccccc21	none
CC(/C=C1\SC(=S)N(NC(=O)c2ccc(C)cc2)C1=O)=C\c1ccccc1	none (no result: KCC2 mod)
Cc1ccc(N(Cc2ccccc2)C(=O)c2cc(S(=O)(=O)N3CCOCC3)ccc2F)cc1	none (no result: KCNQ1 inh, KCNK9 inh, KCC2 mod, hERG protect, KCNQ1 pot)
O=C(Nc1ccncc1)Nc1ccncc1	none (no result: KCC2 mod)
COc1ccc(NS(=O)(=O)c2ccc3oc(=O)c4[nH]c(=O)c(=O)n(C)c4c3c2)cc1	none (no result: KCC2 mod)
O=C(Cc1ccccc1F)Nc1ccccc1N1CCCC1	KCNK3 inh -9.07 (no result: KCC2 mod) | KCNK3 inh conf 89.3 | KCNK3 noninduced inactive
Cc1cccc(Sc2c(C=O)c3ccccc3n2C)c1	KCNK3 inh -10 (no result: KCC2 mod) | KCNK3 inh conf 110 | KCNK3 noninduced 0.14
CC(Oc1ccccc1)C(=O)NCc1cccnc1 (stereo not drawn)	none
Cn1cccc1-c1nc2ccc(NC(=O)c3ccccc3)cc2[nH]1	KCNK3 inh -11.2 | KCNK3 inh conf 102.7 | KCNK3 noninduced inactive
COc1ccc(C(NCC(=O)NC(C)c2ccc(Cl)cc2)c2ccccc2)cc1 (stereo not drawn)	KCNK3 inh -9.5 (no result: KCC2 mod) | KCNK3 inh conf 126 | KCNK3 noninduced 0.12
O=C(NCCc1csc(-c2ccccc2)n1)c1ccc(Br)o1	KCNK3 inh -11.1 (no result: KCC2 mod) | KCNK3 inh conf 91.7 | KCNK3 noninduced inactive
COc1ccc2[nH]c(=O)c(CN(CCN3CCCC3)C(=O)Nc3ccccc3Cl)cc2c1	none (no result: KCC2 mod)
CC(C)CCNC(=S)Nc1ccc([N+](=O)[O-])cc1	none
Cc1cc(C)cc(NC(=S)Nc2ccc(Cl)c(Cl)c2)c1	KCNQ1 inh 12, KCNK3 inh -14 | KCNK3 inh conf 146 | KCNK3 noninduced 0.11
c1ccc(CN2CCN(c3nc4ccccc4c4ccccc34)CC2)cc1	KCNK3 inh -11 | KCNK3 inh conf 98 | KCNK3 noninduced inactive
Clc1c(-c2nnc3n2CCC3)sc2ccccc12	none
C=CCN(Cc1ccc(Cl)s1)C(=O)c1cc(S(=O)(=O)N2CCOCC2)ccc1F	none (no result: KCNQ1 inh, KCNK9 inh, KCC2 mod, hERG protect, KCNQ1 pot)
Cc1c(C(=O)OC(C)C(=O)N(C)Cc2ccccc2)oc2ccccc12 (stereo not drawn)	KCNK3 inh -11.7 (no result: KCNQ1 inh, KCNK9 inh, KCC2 mod, hERG protect, KCNQ1 pot) | KCNK3 inh conf 77.3 | KCNK3 noninduced inactive
CCOc1ccc(S(=O)(=O)N2CCCCC2)cc1NC(=O)CN1C(=O)NC(C)(c2ccc(C)cc2)C1=O (stereo not drawn)	none (no result: KCC2 mod)
CCC(C)c1ccc(NC(=O)Nc2cccnc2)cc1 (stereo not drawn)	KCNK3 inh -9.71 (no result: KCC2 mod) | KCNK3 inh conf 118.7 | KCNK3 noninduced 0.148
CCCCc1nc(NCCNC(=O)c2ccccc2)c(C#N)c2c1CSC(C)(C)C2	KCNK3 inh -10.1 | KCNK3 inh conf 136.3 | KCNK3 noninduced 0.112
O=[N+]([O-])c1ccc(O)c(N=Cc2sc3ccccc3c2O)c1	none
O=C(Nc1c2c(nn1-c1ccc(F)cc1)CS(=O)C2)c1ccc2c(c1)OCO2 (stereo not drawn)	none (no result: KCC2 mod)
Cc1cc(SCC(=O)N/N=C/c2ccc(O)cc2O)nc2ccccc12	KCNK3 inh -11.5 (no result: KCC2 mod) | KCNK3 inh conf 147.0 | KCNK3 noninduced 0.101
COc1ccccc1CNCC(O)(c1ccc(F)cc1)c1ccc(F)cc1	none (no result: KCC2 mod)
CC(C)NC(=O)C(c1ccc(F)cc1)N(C(=O)CCC(=O)Nc1ccccn1)C1CCCC1 (stereo not drawn)	KCNK3 inh -12.6 (no result: KCC2 mod) | KCNK3 inh conf 89.0 | KCNK3 noninduced inactive
Cc1cc(/C=C2\SC(=S)NC2=O)c(C)n1-c1cccc(O)c1	KCNK9 inh -7.3, KCNK3 inh -8.88 | KCNK3 inh conf 112.7 | KCNK3 noninduced 0.147
O=C(Nc1cccc(Cl)c1)OC1CCCCc2cccnc21 (stereo not drawn)	KCNK3 inh -9.34 | KCNK3 inh conf 116.3 | KCNK3 noninduced inactive
CCc1cccc(CC)c1C(OC(C)=O)c1cccnc1 (stereo not drawn)	none (no result: KCC2 mod)
Cc1c(C(=O)N(C)Cc2ccccc2)oc2c(Cl)cccc12	KCNK3 inh -11.1 (no result: KCC2 mod) | KCNK3 inh conf 110.3 | KCNK3 noninduced inactive
COC(=O)c1cccc(NC(=S)Nc2cccc(Cl)c2C)c1	none
COc1ccc(NC(=O)C2CCN(C(=O)Nc3ccccc3)CC2)cc1S(=O)(=O)N(C)C	none (no result: KCNQ1 inh, KCNK9 inh, KCC2 mod, hERG protect, KCNQ1 pot)
Cc1[nH]c2ccccc2c1SCCNC(=O)c1ccc(Br)o1	KCNK3 inh -8.96 | KCNK3 inh conf 97.3 | KCNK3 noninduced inactive
CC1CCC(NC(=O)CCN2C(=O)C3CC=CCC3C2=O)CC1 (stereo not drawn)	none (no result: KCNQ1 inh, KCNK9 inh, KCC2 mod, hERG protect, KCNQ1 pot)
Cc1ccc(N2CCN(S(=O)(=O)c3ccc4c(c3)oc(=O)n4C)CC2C)cc1 (stereo not drawn)	none (no result: KCC2 mod)
CCOC(=O)Cc1nn(Cc2ccccc2)c(=O)c2ccccc12	KCNK3 inh -9.92 | KCNK3 inh conf 108.7 | KCNK3 noninduced 0.152
Cc1cc(N)nc(=O)n1C1CC(O)C(CO)O1 (stereo not drawn)	none (no result: KCNQ1 inh, KCNK9 inh, KCC2 mod, hERG protect, KCNQ1 pot)
